Assay results from ChEMBL document CHEMBL2157965, “Structure-based design of potent Bcl-2/Bcl-xL inhibitors with strong in vivo antitumor activity” (J Med Chem, 2012).
The source made the active and inactive calls. No cut-off for these calls is given here. Peptide text beside a SMILES is read from it.

Experiments:
NCI-H146 [1] = assay: Induction of apoptosis in human NCI-H146 cells assessed as caspase3 activation after 24 hrs by Western blot analysis; type: functional, cell-based
Procedure, shortened: (§1)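 H146 cells were treated for 24 h at a range of concentrations. Lysates were probed by Western blot with rabbit antibodies to PARP and caspase-3, detecting the cleaved forms. GAPDH served as loading control.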

NCI-H1417 = assay: Antiproliferative activity against human NCI-H1417 cells after 4 days by WST8 assay; type: functional, cell-based; conditions: NCI-H1417, 96 h
Procedure, shortened: (§2)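 Growth inhibition was measured as described previously. IC50 values come from growth curves.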

NCI-H146 [2] = assay: Induction of cell death in human NCI-H146 cells after 24 hrs by trypan blue assay; type: functional, cell-based
Procedure, shortened: (§3)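 H146 cells were treated for 24 h across a range of concentrations. Cell death was scored by trypan blue assay.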

NCI-H1963 = assay: Antiproliferative activity against human NCI-H1963 cells after 4 days by WST8 assay; type: functional, cell-based; conditions: NCI-H1963, 96 h; procedure, shortened: as §2
NCI-H146 [3] = assay: Induction of apoptosis in human NCI-H146 cells assessed as PARP cleavage after 24 hrs by Western blot analysis; type: functional, cell-based; procedure, shortened: as §1
[4] = Antiproliferative activity against human NCI-H146 cells after 4 days by WST8 assay; type: functional, cell-based; conditions: NCI-H146, 96 h; procedure, shortened: as §2
[5] = biological target: Induced myeloid leukemia cell differentiation protein Mcl-1 (Homo sapiens, UniProt Q07820); assay: Inhibition of human N-terminal His8-tagged Mcl1 expressed in Escherichia coli BL21(DE3) assessed as inhibition of Fluorescein-labeled BID binding after 1 to 2 hrs by fluorescence polarization assay
Bcl-2-like protein 1 = Bcl-2-like protein 1 (Homo sapiens, UniProt Q07817); assay: Inhibition of human N-terminal His8-tagged Bcl-XL expressed in Escherichia coli BL21(DE3) assessed as inhibition of Fluorescein-labeled BAK binding after 1 to 2 hrs by fluorescence polarization assay
[6] = Inhibition of human N-terminal His6-tagged Bcl2 isoform 2 expressed in Escherichia coli BL21(DE3) assessed as inhibition of Fluorescein-labeled BIM binding after 1 to 2 hrs by fluorescence polarization assay
NCI-H146 [7] = assay: Induction of apoptosis in human NCI-H146 cells assessed as caspase3 activation at 10 nM after 24 hrs by Western blot analysis; type: functional, cell-based; procedure, shortened: as §1
Mus musculus [8] = assay: Toxicity in SCID mouse assessed as weight loss at 25 mg/kg, iv administered 5 days a week for 2 weeks; type: organism-based; set-up: dose 25 mg/kg, route intravenous; conditions: in vivo
NCI-H146 [9] = assay: Induction of cell death in human NCI-H146 cells at 10 nM after 24 hrs by trypan blue assay; type: functional, cell-based; procedure, shortened: as §3
NCI-H146 [10] = assay: Induction of apoptosis in human NCI-H146 cells assessed as PARP cleavage at 10 nM after 24 hrs by Western blot analysis; type: functional, cell-based; procedure, shortened: as §1
NCI-H146 [11] = assay: Induction of apoptosis in human NCI-H146 cells assessed as PARP cleavage after 2 hrs by Western blot analysis; type: functional, cell-based
NCI-H146 [12] = assay: Induction of apoptosis in human NCI-H146 cells assessed as increase in cytochrome c release at 30 nM after 2 hrs; type: functional, cell-based
NCI-H146 [13] = assay: Induction of apoptosis in human NCI-H146 cells assessed as increase in cytochrome c release after 2 hrs; type: functional, cell-based
NCI-H146 [14] = assay: Induction of apoptosis in human NCI-H146 cells assessed as PARP cleavage at 30 nM after 2 hrs by Western blot analysis; type: functional, cell-based
NCI-H146 [15] = assay: Induction of apoptosis in human NCI-H146 cells xenografted in SCID mouse assessed as caspase3 activation at 25 mg/kg, iv up to 24 hrs by Western blot analysis; type: functional, organism-based; set-up: dose 25 mg/kg
Procedure, shortened: (§4)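 SCID mice bearing subcutaneous H146 tumors (about 100 mm3) received a single i.v. dose of 25 mg/kg or vehicle. Tumors were collected at 3, 6 and 24 h. Western blot of tumor tissue assessed PARP and caspase-3 and their cleaved forms, with GAPDH as loading control.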

NCI-H146 [16] = assay: Antitumor activity against human NCI-H146 cells xenografted in SCID mouse assessed as tumor regression at 25 mg/kg, iv administered 5 days a week for 2 weeks relative to vehicle-treated control; type: functional, organism-based; set-up: dose 25 mg/kg
Procedure, shortened: (§5)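 SCID mice received 5 × 10^6 H146 cells with matrigel, injected subcutaneously on the dorsal side, one tumor per mouse. At 40–110 mm3 (mean 70 mm3), mice were randomized, 8 per group. Dosing was 25 mg/kg i.v. daily, 5 days/week for 2 weeks, versus vehicle. Tumor size and body weight were measured 3×/week during treatment and 2×/week afterwards.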

NCI-H146 [17] = assay: Induction of apoptosis in human NCI-H146 cells xenografted in SCID mouse assessed as PARP cleavage at 25 mg/kg, iv up to 24 hrs by Western blot analysis; type: functional, organism-based; set-up: dose 25 mg/kg; procedure, shortened: as §4
NCI-H146 [18] = assay: Induction of apoptosis in human NCI-H146 cells xenografted in SCID mouse assessed as caspase3 activation at 25 mg/kg, iv at 3 hrs by Western blot analysis; type: functional, organism-based; set-up: dose 25 mg/kg; procedure, shortened: as §4
[19] = Antitumor activity against human NCI-H146 cells xenografted in SCID mouse assessed as tumor size at 25 mg/kg, iv administered 5 days a week for 2 weeks measured on day 92 ( Rvb = 800 mm3); type: functional; procedure, shortened: as §5
NCI-H146 [20] = assay: Induction of apoptosis in human NCI-H146 cells xenografted in SCID mouse assessed as PARP cleavage at 25 mg/kg, iv at 3 hrs by Western blot analysis; type: functional, organism-based; set-up: dose 25 mg/kg; procedure, shortened: as §4
Mus musculus [21] = assay: Toxicity in SCID mouse xenografted with human NCI-H146 cells assessed as weight loss at 25 mg/kg, iv administered 5 days a week for 2 weeks; type: organism-based; set-up: dose 25 mg/kg, route intravenous; conditions: in vivo; procedure, shortened: as §5
NCI-H146 [22] = assay: Antitumor activity against human NCI-H146 cells xenografted in SCID mouse assessed as tumor growth inhibition at 25 mg/kg, iv administered 5 days a week for 2 weeks relative to vehicle-treated control; type: functional, organism-based; set-up: dose 25 mg/kg; procedure, shortened: as §5

Induced myeloid leukemia cell differentiation protein Mcl-1, sequence (Q07820 whole entry): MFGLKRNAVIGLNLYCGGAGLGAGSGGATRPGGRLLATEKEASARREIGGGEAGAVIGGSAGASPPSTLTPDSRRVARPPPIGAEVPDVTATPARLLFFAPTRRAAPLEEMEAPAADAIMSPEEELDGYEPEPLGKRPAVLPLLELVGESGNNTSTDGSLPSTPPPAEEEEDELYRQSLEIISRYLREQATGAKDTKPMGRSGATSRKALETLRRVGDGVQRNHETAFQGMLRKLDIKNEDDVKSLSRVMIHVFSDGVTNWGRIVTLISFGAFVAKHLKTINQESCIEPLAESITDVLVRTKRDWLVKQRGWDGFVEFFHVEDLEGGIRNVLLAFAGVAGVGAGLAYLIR
Bcl-2-like protein 1, sequence (Q07817 whole entry, canonical isoform): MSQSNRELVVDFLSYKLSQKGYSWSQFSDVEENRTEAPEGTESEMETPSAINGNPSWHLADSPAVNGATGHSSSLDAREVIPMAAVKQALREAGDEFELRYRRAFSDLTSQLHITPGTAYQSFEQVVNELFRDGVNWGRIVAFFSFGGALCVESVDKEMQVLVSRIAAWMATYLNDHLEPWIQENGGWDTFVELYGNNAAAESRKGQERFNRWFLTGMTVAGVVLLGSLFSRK

Structure (SMILES)	Activity (NCI-H146 [1])	IC50 (NCI-H1417) [nM]	Activity (NCI-H146 [2])	IC50 (NCI-H1963) [nM]	Activity (NCI-H146 [3])	IC50 [4] [nM]	IC50 [5] [nM]	IC50 (Bcl-2-like protein 1) [nM]	Ki (Bcl-2-like protein 1) [nM]	IC50 [6] [nM]	Ki [6] [nM]	also measured
CN(C)CC[C@H](CSc1ccccc1)Nc1ccc(S(=O)(=O)NC(=O)c2ccc(N3CCN(Cc4ccccc4-c4ccc(Cl)cc4)CC3)cc2)cc1[N+](=O)[O-] [ABT 737]	Dose-dependent effect	412	Dose-dependent effect	59	Dose-dependent effect	37	–	–	–	–	–	–
CSCC[C@H](NC(=O)[C@H](CCCN=C(N)N)NC(=O)[C@H](CCCN=C(N)N)NC(=O)[C@H](CC(C)C)NC(=O)[C@H](CCC(=O)O)NC(=O)[C@H](CCCN=C(N)N)NC(=O)CNC(=O)[C@H](Cc1ccc(O)cc1)NC(=O)[C@H](CCCN=C(N)N)NC(=O)[C@H](CCC(N)=O)NC(=O)[C@H](C)NC(=O)[C@H](C)NC(=O)[C@@H](N)Cc1c[nH]c2ccccc12)C(=O)N[C@@H](CO)C(=O)N[C@@H](CC(=O)O)C(=O)N[C@@H](CCC(=O)O)C(=O)N[C@@H](Cc1ccccc1)C(=O)N[C@H](C(=O)N[C@@H](CC(=O)O)C(=O)N[C@@H](CO)C(=O)N[C@@H](Cc1ccccc1)C(=O)N[C@@H](CCCCN)C(=O)O)C(C)C (H-WAAQRYGRELRRMSDEFVDSFK-OH)	–	–	–	–	–	–	32000	5	< 1	–	–	–
Cc1c(C(=O)NCCCN2CCN(C)CC2)c(-c2ccccc2)c(-c2ccc(Cl)cc2)n1C	–	> 10000	–	> 10000	–	> 10000	> 100000	291000	88000	103000	38000	–
Cc1c(C(=O)NCCCN2CCN(C)CC2)c(-c2cccc(N3CCN(c4ccc(C(=O)NS(=O)(=O)c5ccc(N[C@H](CCN(C)C)CSc6ccccc6)c([N+](=O)[O-])c5)cc4)CC3)c2)c(-c2ccc(Cl)cc2)n1C	–	> 10000	–	> 10000	–	> 10000	> 100000	–	–	–	7	–
Cc1c(C(=O)NCCCN2CCN(C)CC2)c(-c2cccc(N3CCN(c4ccc(NS(=O)(=O)c5ccc(N[C@H](CCN(C)C)CSc6ccccc6)c([N+](=O)[O-])c5)cc4)CC3)c2)c(-c2ccc(Cl)cc2)n1C	–	258	–	72	–	110	> 10000	–	2.4	2	< 0.6	–
Cc1c(C(=O)O)c(-c2cccc(N3CCN(c4ccc(NS(=O)(=O)c5ccc(N[C@H](CCN(C)C)CSc6ccccc6)c([N+](=O)[O-])c5)cc4)CC3)c2)c(-c2ccc(Cl)cc2)n1C(C)C	Dose-dependent effect	–	Dose-dependent effect	–	Dose-dependent effect	–	> 2000	4.8	< 1	–	–	Activity (NCI-H146 [7]): Active; Activity (Mus musculus [8]): Toxic; Activity (NCI-H146 [9]): Active; Activity (NCI-H146 [10]): Active; Activity (NCI-H146 [11]): Dose-dependent effect; Activity (NCI-H146 [12]): Active; Activity (NCI-H146 [13]): Dose-dependent effect; Activity (NCI-H146 [14]): Active
CCn1c(C)c(C(=O)O)c(-c2cccc(N3CCN(c4ccc(NS(=O)(=O)c5ccc(N[C@H](CCN(C)C)CSc6ccccc6)c([N+](=O)[O-])c5)cc4)CC3)c2)c1-c1ccc(Cl)cc1	Dose-dependent effect	17.7	Dose-dependent effect	4.5	Dose-dependent effect	8.1	> 2000	6.6	< 1	2	< 0.6	Activity (NCI-H146 [15]): Active; Activity (NCI-H146 [16]): Active; Activity (NCI-H146 [17]): Active; Activity (NCI-H146 [18]): Active; Activity [19]: 200 mm3; Activity (Mus musculus [8]): Non-toxic; Activity (NCI-H146 [9]): Active; Activity (NCI-H146 [20]): Active; Activity (Mus musculus [21]): < 10%; Activity (NCI-H146 [11]): Dose-dependent effect; Activity (NCI-H146 [12]): Active; TGI (NCI-H146 [22]): Active; Activity (NCI-H146 [13]): Dose-dependent effect; Activity (NCI-H146 [14]): Active
Cc1cc(-c2cccc(N3CCN(c4ccc(NS(=O)(=O)c5ccc(N[C@H](CCN(C)C)CSc6ccccc6)c([N+](=O)[O-])c5)cc4)CC3)c2)c(-c2ccc(Cl)cc2)n1C	–	–	–	–	–	> 10000	> 10000	11	1.2	–	–	–
CNC(=O)c1c(-c2cccc(N3CCN(c4ccc(NS(=O)(=O)c5ccc(N[C@H](CCN(C)C)CSc6ccccc6)c([N+](=O)[O-])c5)cc4)CC3)c2)c(-c2ccc(Cl)cc2)n(C)c1C	–	109	–	30	–	36	–	–	< 1	5	1.1	–
CC(C)C[C@H](NC(=O)[C@H](CCCCN)NC(=O)[C@H](CC(=O)O)NC(=O)CNC(=O)[C@H](Cc1ccccc1)NC(=O)[C@H](CCCNC(=N)N)NC(=O)[C@H](CCCNC(=N)N)NC(=O)[C@H](CC(C)C)NC(=O)[C@H](CCC(N)=O)NC(=O)[C@@H](NC(=O)[C@H](C)NC(=O)[C@H](CS)NC(=O)[C@H](CCC(=O)O)NC(=O)[C@@H](NC(=O)[C@H](CCC(=O)O)NC(=O)[C@H](CC(C)C)NC(=O)[C@@H](N)CCC(=O)O)C(C)C)[C@@H](C)O)C(=O)N[C@@H](CC(N)=O)C(=O)N[C@@H](Cc1ccccc1)C(=O)N[C@@H](CCCNC(=N)N)C(=O)N[C@@H](CCC(N)=O)C(=O)N[C@@H](CCCCN)C(=O)O (H-ELEVECATQLRRFGDKLNFRQK-OH)	–	–	–	–	–	–	37	11000	3400	–	–	–
CN1CCN(CCCNC(=O)c2c(-c3ccccc3)c(-c3ccc(Cl)cc3)cn2CC[C@H](O)CO)CC1	–	–	–	> 10000	–	–	–	–	–	–	–	–
Cc1c(C(=O)O)c(-c2cccc(N3CCN(c4ccc(NS(=O)(=O)c5ccc(N[C@H](CCN(C)C)CSc6ccccc6)c([N+](=O)[O-])c5)cc4)CC3)c2)c(-c2ccc(Cl)cc2)n1C1CC1	–	154	–	60	–	69	> 2000	7.7	< 1	17.6	4.3	–
Cc1c(C(=O)O)c(-c2cccc(N3CCN(c4ccc(NS(=O)(=O)c5ccc(N[C@H](CCN(C)C)CSc6ccccc6)c([N+](=O)[O-])c5)cc4)CC3)c2)c(-c2ccc(Cl)cc2)n1C	Dose-dependent effect	–	Dose-dependent effect	–	Dose-dependent effect	–	> 2000	–	< 1	1.3	< 0.6	–
